# Rows were chosen to be rich in hits. Some 3% of all compounds tested hit in one or more screens of this group.
# Cneo AK release: Cryptococcus neoformans lysis via adenylate kinase release; C. neoformans lysis, adenylate kinase release luminescence, 4 h; normalised: neutral wells 0, clomiphene wells 100; lysis activity, % at 15 µM; 360,000 compounds, 0.2% hits; AID 651654;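 active means mean lysis activity across replicates of at least 80%, whatever share of replicates individually reach that level; inactive means mean lysis activity below 80%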
#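 Material – log-phase Cryptococcus neoformans yeast cells · Input – 5 × 10^6 yeast cells/mL · Medium – fresh YPD growth medium · Doses – single compound concentration per well · Timing – static 4 h at 37 °C with compound, 1 h detection · Detection – adenylate kinase release luminescence · Read-out – signal increase indicating cell lysis · Control set – Clomiphene as positive lysis control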
# rRNA inh HTS: selective bacterial rRNA inhibition in E. coli. E. coli WT GFP vs humanized-ribosome RFP mutants, fluorescence, 24 h; stronger effect = lower value; DMSO median 0, no signal -100. GFP signal change (wild-type ribosome), % (concentration not given with the values). 350,000 compounds, 1.6% hits. AID 720706;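 active means significant combined selectivity score with lowered wild-type GFP, culture density cut under 30%, mutant RFP and density less affected; inactive means any of these conditions unmet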
# SIRT5 inh: inhibitors of human sirtuin-5 desuccinylase. Q9NXA8. Purified SirT5, succinyl-peptide AMC, trypsin-coupled fluorescence. inhibition, % at 15 µM. 330,000 compounds, 1.1% hits; in the data active means inhibition above about 15%; inconclusive means no clear call, values can overlap the other calls
# Target sequence (Q9NXA8 whole entry, looked up): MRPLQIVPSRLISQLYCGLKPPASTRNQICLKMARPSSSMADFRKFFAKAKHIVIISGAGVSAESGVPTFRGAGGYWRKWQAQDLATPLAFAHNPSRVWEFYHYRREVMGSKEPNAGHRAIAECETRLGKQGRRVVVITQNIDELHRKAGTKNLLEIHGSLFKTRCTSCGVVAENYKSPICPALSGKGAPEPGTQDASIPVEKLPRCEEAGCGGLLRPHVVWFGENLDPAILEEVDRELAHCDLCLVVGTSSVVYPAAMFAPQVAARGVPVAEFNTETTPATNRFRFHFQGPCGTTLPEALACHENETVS
# Statin myotox sup: protects C2C12 myotubes from simvastatin toxicity | ATP luminescence, 48 h; scaled: DMSO 0, geranylgeraniol control 100 | rescue of ATP level, % at 7.49 µM | 330,000 compounds, 0.78% hits;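 active means mean ATP rescue above about 67%, or every replicate alone reaching that limit, limit read from the data, passing the limit was not always enough; inconclusive means no clear call, values can overlap the other calls; inactive means mean under the limit and some replicate under it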;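 further: myotubes were challenged with 10 µM simvastatin during compound exposure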
# S100A4 MyoIIA: inhibitors of human S100A4 binding to myosin IIA peptide | inhibition, % at 10.7 µM | S100A4/TAMRA-MyoIIA peptide fluorescence polarization | 360,000 compounds, 0.14% hits;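 active means mean inhibition of at least 70% across replicates, with every replicate also reaching that level; inconclusive means mean inhibition reaches 70% but some replicates fall short; inactive means mean inhibition below 70%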
# Target sequence (P26447 whole entry, looked up): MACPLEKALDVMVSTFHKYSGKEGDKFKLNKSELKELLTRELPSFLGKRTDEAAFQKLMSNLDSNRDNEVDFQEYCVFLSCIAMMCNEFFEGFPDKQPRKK
#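 Assay system: human S100A4 monomer with TAMRA-labelled myosin IIA peptide / Buffer or medium: Calcium-containing HEPES buffer, pH 7.2 / Reagent: TAMRA-labelled myosin IIA heavy-chain peptide probe, 5 nM / Compound: one dose per compound / Timing: polarization read 5 min after assay mix addition, stable 5–60 min / Benchmarks: neutral control DMSO, positive control TFP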
# PGC1a acetyl inh: PGC1a acetylation modulation, inhibitor mode; U2OS PGC1a acetylation, AlphaScreen anti-acetyl-lysine; with virally co-expressed GCN5 acetyltransferase; inhibition, % at 15.6 µM; 350,000 compounds, 0.17% hits;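 active means every replicate shows inhibition of at least 40%; inconclusive means mean inhibition at least 40% but some replicate below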;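 further: 0% = neutral control wells and 100% = positive control wells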
# * marks the source's active call; other numbers are inactive results; ? = inconclusive; · = no result shown.
SMILES,Cneo AK release,rRNA inh HTS,SIRT5 inh,Statin myotox sup,S100A4 MyoIIA,PGC1a acetyl inh
COc1ccccc1S(=O)(=O)N[C@H]1CC[C@H](CC(=O)NCc2cc(F)cc(F)c2)O[C@H]1CO,·,3,5,·,64,7
C[C@@H]1CN([C@H](C)CO)C(=O)c2cc(C#CCN(C)C)cnc2O[C@H]1CN(C)S(=O)(=O)c1cn(C)cn1,6,2,-1,-20,-1,3
CC(C)CC1(C)NC(=O)NC1=O (stereo not drawn),5,·,·,117*,·,-9
COc1ccc(CNC(=O)c2c(O)c3cccc4c3n(c2=O)CCC4)cc1OC,-1,·,·,79*,·,13
COc1ccc(OCC(O)COc2ccc(OC)cc2)cc1,-2,·,·,-8,·,0
CCn1c(CCc2ccccc2)nc2ccccc21,-2,-23*,-3,-18,8,-3
Cc1ccc(C(=O)NC(=C(Cl)Cl)S(=O)(=O)c2ccc(C)cc2)cc1,13,·,·,·,·,·
C[C@H]1CN([C@@H](C)CO)C(=O)c2cc(NC(=O)CCCCCC(=O)Nc3ccccc3N)ccc2O[C@H]1CN(C)S(=O)(=O)c1ccccc1,·,-1,3,·,-5,-3
CNC(=O)C[C@@H]1CC[C@@H]2[C@H](COc3ccc(NC(=O)C(C)C)cc3C(=O)N2C)O1,-1,5,·,19,·,11
CC1CC(C)CN(CCOCCSc2ccccc2)C1 (stereo not drawn),·,11,-4,·,?,·
C[C@H](CO)N1C[C@H](C)[C@H](CN(C)S(=O)(=O)c2cn(C)cn2)Oc2c(NS(C)(=O)=O)cccc2C1=O,2,3,3,?,-7,-9
CCOc1ccc(S(=O)(=O)N(C)c2ccc(OCC(=O)N3c4ccc(C)cc4C4CN(C)CCC43)cc2)cc1 (stereo not drawn),1,-18,-4,·,7,75*
CC(C)(C)SCCNC(=O)CN(c1ccc(F)cc1)S(=O)(=O)c1ccccc1,210*,-46,-3,8,6,5
O=C(NCC1CCCCC1)[C@H]1[C@H](CO)[C@H]2Cn3c(cccc3=O)[C@@H]1N2CCc1ccccc1,-3,-5,18*,-5,21,·
CCCNC(=O)N1CC2(C1)[C@H](c1ccccc1)[C@@H](CO)N2Cc1ccccn1,·,2,1,·,6,-6
CCC(C(=O)NCCc1ccc(C)cc1)n1nc(C)c2c(C)n(-c3ccccc3)nc2c1=O (stereo not drawn),4,-21*,2,-9,-6,0
Cc1ccc(S(=O)(=O)Nc2ccc3c(c2)C(=O)N([C@H](C)CO)C[C@@H](C)[C@H](CN(C)Cc2ccc(C(F)(F)F)cc2)OCCCC[C@@H](C)O3)cc1,118*,0,10,·,58,-8
C[C@@H]1CN([C@@H](C)CO)C(=O)c2cc(NC(=O)Nc3cccc4ccccc34)ccc2O[C@@H](C)CCCCO[C@@H]1CN(C)C(=O)C1CCCCC1,-5,1,5,·,-19,4
CCOc1ccccc1Nc1nc(N)nc(Cl)c1CC,-2,0,0,107*,-5,-8
CC(C)COCc1ccc(O)c2ncccc12,·,-35*,0,·,-5,4
Cc1cccc(NC(=O)COc2ccc3oc4c(c3c2)CCCC4)n1,2,·,·,134*,·,5
CC(=O)OCC1=C(C(=O)O)N2C(=O)C(NC(=O)c3ccc(COc4cccc(Cl)c4Cl)o3)C2SC1 (stereo not drawn),0,-26*,4,6,-3,·
COCC(=O)NC[C@H]1N[C@H](CO)[C@H]1c1ccc(C2=CCCC2)cc1,97*,-1,·,13,·,6
COc1ccc(CN2CN(S(=O)(=O)c3ccccc3)c3nc4ccccc4nc32)cc1,·,-25*,4,·,6,6
COc1ccc(C(=O)COC(=O)C2CCC(=O)N2)cc1 (stereo not drawn),·,25,17*,·,1,·
SMILES,Cneo AK release,rRNA inh HTS,SIRT5 inh,Statin myotox sup,S100A4 MyoIIA,PGC1a acetyl inh
O=C(O)C/C(=C\c1cccc(NC(=O)c2ccccc2Cl)c1)c1nc2ccccc2s1,112*,-35*,4,0,1,13
O=c1[nH][nH]c2c(N=Cc3ccccc3O)ccc(F)c12,-1,4,29*,38,0,-5
C=CCNC(=O)C(=O)c1cccn1-c1ccsc1C(=O)OC,-3,·,·,-2,·,5
C/C(=N\NC(N)=S)c1ccccc1,-1,21,0,·,2,6
COCC#Cc1cnc2c(c1)C(=O)N([C@@H](C)CO)C[C@@H](C)[C@H](CN(C)C(=O)c1cccnc1)O2,-3,1,16*,16,-6,-10
Clc1ccccc1N1CCN(Cc2c[nH]c3ccccc23)CC1,1,-45*,3,·,-1,-14
CO[C@H]1CN(C)C(=O)c2ccc(NC(=O)c3ccno3)cc2OC[C@H](C)NC[C@@H]1C,43,4,2,-8,-58,-20

# Screens from PubChem BioAssay.
